KCNK3 inh: human KCNK3 channel inhibitors, primary screen, CHO cells, FluxOR thallium flux, B-score | Potassium channel subfamily K member 3 (Homo sapiens), O14649 | FluxOR fluorescence; hits give low values | B-score at 10 µM | 0.84% of 340,000 active;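 active = B-score under library mean minus 4 SD, starting fluorescence ratio at most library mean plus 5 SD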;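 note: more negative B-score means stronger inhibition of thallium flux through KCNK3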
Target sequence (O14649 whole entry, looked up): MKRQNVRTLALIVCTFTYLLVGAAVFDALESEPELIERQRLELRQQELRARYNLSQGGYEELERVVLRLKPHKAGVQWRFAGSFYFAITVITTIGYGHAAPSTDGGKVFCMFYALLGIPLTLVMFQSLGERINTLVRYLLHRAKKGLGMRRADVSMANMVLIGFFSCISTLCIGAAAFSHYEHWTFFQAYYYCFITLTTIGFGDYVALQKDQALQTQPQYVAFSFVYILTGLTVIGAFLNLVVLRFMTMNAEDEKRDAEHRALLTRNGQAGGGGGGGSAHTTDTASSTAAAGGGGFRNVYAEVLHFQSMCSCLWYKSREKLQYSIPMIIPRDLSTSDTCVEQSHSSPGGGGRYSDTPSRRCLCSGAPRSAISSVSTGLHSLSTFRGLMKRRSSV
KCNK9 inh: KCNK9 potassium channel inhibitors, primary screen, HEK293 cells, thallium flux; 1.2% of 310,000 active; AID 488922, 2010; Potassium channel subfamily K member 9 (Homo sapiens), Q9NPC2; FluxOR thallium flux fluorescence; hits give low values; B-score at 10 µM;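 active = ratio B-score over 3 SD below the library mean, with starting fluorescence within 5 SD of its mean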;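 note: negative B-score means less thallium flux so channel inhibition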
KCNQ1 block: inhibitors of human KCNQ1 channel, primary screen, cell-based, thallium flux, high-throughput. AID 2642, 2010. B-score at 10 µM. 1.3% of 310,000 active. CHO-K1 KCNQ1, FluxOR thallium flux fluorescence; hits give high values. Potassium voltage-gated channel subfamily KQT member 1 (Homo sapiens), P51787;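 active = compounds whose thallium flux B-score, printed positive for inhibition, exceeds three library SD while starting fluorescence stays within three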;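 note: channel opened by potassium depolarization with thallium stimulus after 20 min compound exposure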
KCNQ1 act: potentiators or activators of KCNQ1 channel, primary screen, cell-based, thallium flux, high-throughput; Potassium voltage-gated channel subfamily KQT member 1 (Homo sapiens), P51787; CHO-K1 KCNQ1, thallium flux FluxOR fluorescence; hits give high values; B-score at 10 µM; 0.35% of 310,000 active; AID 2648, 2010;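 active = fluorescence ratio B-score, a plate-corrected score, at least three library SD, with initial intensity B-score within 5 SD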
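Test system: CHO-K1 cells stably expressing KCNQ1 / Medium: assay buffer / Also added: depolarizing K+/Tl+ stimulus, K2SO4 and Tl2SO4 each 12.5 mM in 5x stock / Incubation: 90 min dye loading and 20 min compound exposure, both at room temperature / Signal: thallium influx via FluxOR fluorescence, kinetic imaging / Evaluation: B score of baseline-normalized fluorescence ratio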
Kir21 inh: inhibitors of mouse Kir2.1 inward-rectifier potassium channel | HEK293-Kir2.1, FluxOR thallium flux fluorescence; hits give low values | B-score at 10 µM | 0.85% of 310,000 active;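 active = fluorescence ratio B-score at or below minus 3 SD of library scores, with starting-brightness B-score within 2 SD, cut at about -4.2 in these data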;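 note: channel flux triggered by added potassium and thallium sulfate stimulus; B-score of peak minus minimum fluorescence over baseline after thallium stimulus; more negative B-score means stronger Kir2.1 block with less thallium influx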
hERG rescue: hERG rescue from dofetilide block, primary screen, cell-based, CHO-hERG, FluxOR thallium flux, dofetilide IC70; dofetilide IC70 present; activation (rescue from dofetilide block), less the hit threshold, % at 10 µM; Voltage-gated inwardly rectifying potassium channel KCNH2 (Homo sapiens), Q12809; 0.51% of 310,000 active;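 active = activation above the mean of controls blocked by dofetilide plus 5 SD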;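 note: thallium influx through hERG after potassium depolarization seen as dye fluorescence rise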
Large screens that a line does not name were inactive; ! = a repeat was not active. Only some compounds are listed: those with a hit (about 3.7% of all), similar ones and a draw of the others.

O=C1Nc2ccccc2CCC1Sc1nnc(-c2ccc(Cl)cc2)s1 (centres undefined)	none
Cc1ccc(S(=O)(=O)/C(C#N)=C/c2c(N3CCN(C)CC3)nc3ccccn3c2=O)cc1	none
COc1ccccc1OCc1ccc(C(=O)n2nc(C)c(Cl)c2C)o1	KCNK9 inh -7.9
COC1=CC(=O)C(O)=C(CCCCCCC/C=C/CCCCCCCC2=C(O)C(=O)C=C(OC)C2=O)C1=O	KCNQ1 block 10
CCOC(=O)C1(O)CC(C)=NN1C(=O)c1cccc(Cl)c1 (centres undefined)	none
NS(=O)(=O)c1ccc(Nc2ncccc2[N+](=O)[O-])cc1	hERG rescue 4.6
FC(F)(F)c1cccc(NC(=S)NNC(=S)Nc2cccc(C(F)(F)F)c2)c1	none (no result: KCNK3 inh)
CCn1c(CNc2ccccc2Cl)nnc1SCC(=O)OC1CCCCC1	Kir21 inh -4.49
Cc1ccc(-n2c(C)cc(=O)cc2C)cc1[N+](=O)[O-]	none
CC1=C(C(=O)OC2CCCC2)C(c2ccc(C)o2)C2=C(CC(c3cccs3)CC2=O)N1 (centres undefined)	KCNQ1 block 8
Cc1ccccc1Cn1ccc(=NCc2ccccc2)cc1	Kir21 inh -5.5 (no result: KCNK3 inh)
CC(C)=CCc1c(O)cc2c(=O)c3ccc(O)cc3oc2c1O	KCNK9 inh -12
COC(=O)c1ccccc1-c1ccc(/C=N/Nc2nc(N3CCCC3)nc(N3CCCC3)n2)o1	KCNQ1 block 6
CC(=O)NCCC(=O)Nc1ccc(C)c(F)c1	hERG rescue 5.4
CCCCC(=O)Nc1nc(C)c(-c2csc(Nc3cc(OC)ccc3OC)n2)s1	KCNK9 inh -7.8
CCOC(=O)c1cnn(-c2ncnc3sc4c(c23)CCC4)c1N	none
CCOc1ccc(C(O)(c2ccccc2OC)C(CN2CCCC2)c2ccccc2)cc1 (centres undefined)	KCNQ1 block 11
CCN1CCN(CCOCCOc2ccccc2)CC1	none
O=c1c(-c2ccccc2)nc(-c2ccccc2)cn1O	hERG rescue 4.9
COc1ccc2nc(NC(=O)CN3CCOCC3)sc2c1	hERG rescue 7.3
CC(=O)N(c1ccccc1C)C1CCCC1	none
Cc1c(C(=O)Nc2cccc([N+](=O)[O-])c2)cnn1-c1ccccc1	hERG rescue 7.0
Cc1ccc(CSCC(=O)NCc2ccc(F)cc2)cc1	none
O=C(CSc1ccc(S(=O)(=O)N2CCCC2)cn1)Nc1ccc([N+](=O)[O-])cc1C(F)(F)F	none (no result: KCNK9 inh, KCNQ1 block, KCNQ1 act, Kir21 inh, hERG rescue)
CCOC(=O)C(CSCC(=O)c1ccc(Br)cc1)NC(=O)OC(C)(C)C (centres undefined)	none (no result: KCNK3 inh)
Cc1onc(-c2ccccc2)c1C(=O)NC1CC1	none (no result: KCNK9 inh, KCNQ1 block, KCNQ1 act, Kir21 inh, hERG rescue)
O=C(NC(NC1CCS(=O)(=O)C1)C(Cl)(Cl)Cl)c1cccc(Cl)c1 (centres undefined)	none
CNC(=S)NNC(=O)c1cccn(Cc2ccc(Cl)cc2Cl)c1=O	KCNQ1 block 7 (no result: KCNK3 inh)
CN(C)NC(=S)NC(=O)C12CC3CC(CC(C3)C1)C2	none
CN1CCCC(OC(=O)c2cc(Cl)cc(Cl)c2)C1 (centres undefined)	Kir21 inh -4.3
CC(=O)c1cccc(S(=O)(=O)NCC(C)(C)N2CCOCC2)c1	none
CC1(C)Oc2ccc3ccc(=O)oc3c2/C(=C/Nc2cccc(O)c2)C1=O	KCNK9 inh -6.7, KCNQ1 block 6
COc1ccccc1C(=O)NCCC(=O)Nc1ccc(OC(F)(F)F)cc1	none
Cc1cccn2c(=O)c3cc(C#N)c(=NC(=O)c4ccccc4)n(Cc4ccco4)c3nc12	KCNK3 inh -9.1!, KCNK9 inh -7.3
CCCc1cc(-c2nc(N)ncc2-c2csc(C)n2)c(O)cc1OC	Kir21 inh -6.39
COc1ccc(C(=O)/C=C/c2cccc(OCc3ccccc3)c2)cc1CSCC(=O)O	Kir21 inh -6.2
O=C(c1ccco1)N1CCN(C2CC(=O)N(c3ccc(F)c(Cl)c3)C2=O)CC1 (centres undefined)	none
CCc1ccccc1N(CC(=O)N1CCN(c2ccccc2)CC1)S(C)(=O)=O	none
CCc1ccccc1NC(=S)N(CCCN(C)C)Cc1cc2cc3c(cc2[nH]c1=O)OCO3	none
Cc1ccc(N2C(=O)CC(Cc3cc(C)cc(C)c3)C2=O)cc1 (centres undefined)	none
CNC(=O)NC(=O)C(C)Oc1ccccc1F (centres undefined)	none
COc1ccc(S(=O)(=O)N2CCCc3ccccc32)cc1OC	Kir21 inh -5.3
O=C(CCOc1ccccc1)N1CCN(S(=O)(=O)c2cccs2)CC1	none
CCN(CC)S(=O)(=O)c1cc(NC(=O)C(C)N2CCc3ccccc32)ccc1C (centres undefined)	none
CCn1c(SCC(=O)N2CCCc3ccccc32)nnc1-c1ccco1	none
N#CC1=C(N)SC(N)=C(C#N)C1c1cccc(Oc2ccccc2)c1	KCNQ1 block 8
CC1(C)Cc2c(cnn2-c2ccccc2)C(NC(=O)c2ccoc2)C1 (centres undefined)	none
CC1CC(C)CN(C(=O)CCc2ccccc2)C1 (centres undefined)	none
Cc1cc(/C=C2\SC(=S)N(C)C2=O)c(C)n1-c1cccc(O)c1	KCNK9 inh -6.8
COc1ccc(NS(=O)(=O)c2ccc(C(=O)N3CCCCCC3)cc2)cc1	none (no result: KCNK9 inh, KCNQ1 block, KCNQ1 act, Kir21 inh, hERG rescue)
CCOC(=O)c1ccc(NC(=O)NCCc2cnc[nH]2)cc1	none
NC(=O)C[n+]1cccc(CNC(=O)c2ccc(OC(F)F)cc2)c1	hERG rescue 4.6
CCOC(=O)CNC(=S)N(Cc1cccs1)C1CCCC1	none
CCOc1ccc(-c2cnc(NCc3cccc4ccccc34)n2CCOC)cc1	KCNK3 inh -9.5, KCNQ1 block 10
COC(=O)c1sc(NC(=O)COc2cccc3ccccc23)nc1C	hERG rescue 9.0
CCc1ccc(-n2c(SCC(=O)Nc3ccc(C(=O)O)cc3)nnc2-c2ccncc2)cc1	none (no result: KCNK3 inh)
COc1ccccc1NC(=O)CSc1c2c(nc3ccccc13)CCC2	Kir21 inh -10.2
Cc1cc2[nH]c3c(c[n+](C)c4ccccc34)c2cc1C	Kir21 inh -7.8
CCOc1cc(S(=O)(=O)NCc2ccccn2)c(C)cc1C	Kir21 inh -4.71 (no result: KCNK3 inh)

Screening results: PubChem BioAssay, Johns Hopkins Ion Channel Center
